Test results as given in ChEMBL document CHEMBL4145611, “Discovery of Marinoquinolines as Potent and Fast-Acting Plasmodium falciparum Inhibitors with in Vivo Activity” (J Med Chem, 2018).

Assays:
Plasmodium falciparum = experiment: Antiplasmodial activity against chloroquine-sensitive blood parasite forms of Plasmodium falciparum 3D7 infected in RBC by SYBR green assay; type: functional, organism-based; settings: 3D7, Erythrocyte
In short: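 3D7 blood-stage cultures, sorbitol-synchronized twice beforehand, used at 5-10% parasitemia with >80% rings, diluted to 0.5% parasitemia and 2% hematocrit with graded compound (0.05% DMSO), triplicate; artesunate and chloroquine controls. SYBR green I lysis-buffer fluorescence at 485/535 nm; IC50 from curve fit relative to drug-free medium.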

[1] = Therapeutic index, ratio of EC50 for human HepG2 cells to IC50 for chloroquine-sensitive blood parasite forms of Plasmodium falciparum 3D7; type: toxicity; settings: read-out: TI
HepG2 = experiment: Cytotoxicity against human HepG2 cells assessed as reduction in cell viability after 24 hrs by MTT assay; type: cell-based; settings: HepG2, 24 h
In short: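 HepG2 cells in RPMI-1640 with 10% heat-inactivated serum, seeded 5×10^3 per well, allowed to adhere 18 h at 37 °C, then exposed to compound (400–6.2 µM) for 24 h at 37 °C, 5% CO2. MTT (5 mg/mL) for 3 h, formazan dissolved in DMSO, absorbance 570 nm with 630 nm background; viability as percent of untreated control.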

SMILES	IC50 (Plasmodium falciparum; read-out: IC50)	IC50 (Plasmodium falciparum; read-out: pIC50 (converted))	selectivity ratio [1]	EC50 (HepG2)
COc1ccc2c(c1)nc(Cc1ccccc1)c1[nH]ccc12	14.3 µM		33	478 µM
CCc1nc2ccccc2c2cc[nH]c12	7.3 µM		21	151 µM
Brc1ccc2[nH]cc(-c3nc4ccccc4c4cc[nH]c34)c2c1	12.3 µM	12.3 µM	8	93 µM
Brc1c[nH]c2c(-c3c[nH]c4ccccc34)nc3ccccc3c12	> 10 µM			
CCc1nc2cc(OC)ccc2c2cc[nH]c12	> 10 µM			
COc1ccc2c(c1)nc(-c1ccc(NC(C)=O)cc1)c1[nH]ccc12	> 10 µM	> 10 µM		
O=C(O)c1ccc(-c2nc3ccccc3c3cc[nH]c23)cc1	12.1 µM		7	82 µM
COc1ccc2c(c1)nc(C)c1[nH]ccc12	10.5 µM		> 71	> 750 µM
Brc1ccc(-c2nc3ccccc3c3cc[nH]c23)cc1	> 10 µM			
COc1cc(-c2nc3ccccc3c3cc[nH]c23)cc(OC)c1OC	9.2 µM		11	99 µM
Cc1nc2ccccc2c2cc[nH]c12 [MARINOQUINOLINE A]	> 10 µM			
c1ccc(Cc2nc3ccccc3c3cc[nH]c23)cc1 [MARINOQUINOLINE C]	> 10 µM			
Brc1ccc2c(-c3nc4ccccc4c4cc[nH]c34)c[nH]c2c1	6.2 µM		7	42 µM
Brc1ccc2c(c1)nc(-c1c[nH]c3ccccc13)c1[nH]ccc12	7.9 µM		> 32	> 250 µM
COc1ccc2c(c1)nc(-c1ccc(C(=O)O)cc1)c1[nH]ccc12	> 10 µM			
COc1ccc(-c2nc3ccccc3c3cc[nH]c23)cc1	6.7 µM		> 37	> 250 µM
c1ccc(-c2nc3ccccc3c3cc[nH]c23)cc1	9.9 µM		> 75	> 750 µM
Clc1ccc(-c2nc3ccccc3c3cc[nH]c23)cc1	10.5 µM		> 24	> 250 µM
Nc1ccc(-c2nc3ccccc3c3cc[nH]c23)cc1	7.7 µM		5	41 µM
c1ccc2c(c1)nc(-c1c[nH]c3ccccc13)c1[nH]ccc12 [MARINOQUINOLINE E]	10.4 µM		> 72	> 750 µM
O=[N+]([O-])c1ccc(-c2nc3ccccc3c3cc[nH]c23)cc1	> 10 µM			

Now those with a lower IC50 (Plasmodium falciparum; read-out: IC50), led by results:

IC50 (Plasmodium falciparum; read-out: IC50)	IC50 (Plasmodium falciparum; read-out: pIC50 (converted))	SMILES	selectivity ratio [1]	EC50 (HepG2)
5.8 µM		CN(C)c1ccc(-c2nc3ccccc3c3cc[nH]c23)cc1	> 104	> 600 µM
5.4 µM		COc1ccc2c(c1)nc(C)c1[nH]cc(Br)c12	> 46	> 250 µM
4.9 µM		COc1cc(OC)cc(-c2nc3ccccc3c3cc[nH]c23)c1	> 51	> 250 µM
4.8 µM		c1ccc2[nH]c(-c3nc4ccccc4c4cc[nH]c34)cc2c1	155	746 µM
4.1 µM		CC(C)Cc1nc2ccccc2c2cc[nH]c12	> 61	> 250 µM
4 µM	3.98 µM	COC(=O)c1ccc(-c2nc3ccccc3c3cc[nH]c23)cc1	> 63	> 250 µM
2.4 µM		COc1ccc2c(c1)nc(-c1ccccc1)c1[nH]ccc12	25	60 µM
2.1 µM		COc1ccc2c(c1)nc(-c1ccccc1)c1[nH]cc(Br)c12	53	111 µM
1.9 µM		COc1ccc2c(c1)nc(-c1ccc([N+](=O)[O-])cc1)c1[nH]ccc12	76	144 µM
1 µM	1 µM	COc1cc(OC)cc(-c2nc3cc(OC)ccc3c3cc[nH]c23)c1	> 250	> 250 µM
0.4 µM		COc1ccc2c(c1)nc(-c1ccc(N(C)C)cc1)c1[nH]ccc12	50	20 µM
